A selection: hits, their analogues and other compounds. The true share with any hit is near 3.8%.
FN deposit inh = fibronectin deposition inhibition; AH1F fibroblasts, Alexa488-fibronectin deposition fluorescence, overnight; inhibition, % at 12.6 µM; 350,000 compounds, 0.086% hits; AID 743247;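 active = mean inhibition across replicates of 30% or more, regardless of how many single replicates reach that level; inconclusive = mean under 30% yet at least half of replicates reach 30%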;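 note: positive control wells lacked labelled fibronectin entirely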
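Test system: AH1F fibroblast monolayer depositing Alexa488-labelled fibronectin into matrix. Input: 10000 cells per well. Technique: fluorescence, ex 485 nm, em 525 nm. Buffer or medium: DMEM plus 2% serum, read in PBS. Timing: 1 h cell adhesion before compound, then overnight fibronectin incubation. Compound: single dose, pinned. Read-out basis: inhibition from reduced deposited-fibronectin fluorescence.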
SIRT5 block = blocks human SIRT5 desuccinylation of peptide | AID 652115 | 330,000 compounds, 1.1% hits | inhibition, % at 15 µM | Purified SirT5, succinyl-peptide AMC, trypsin-coupled fluorescence; in the data active = inhibition above about 15%; inconclusive = no clear call, values can overlap the other calls
Target sequence (Q9NXA8 whole entry, looked up): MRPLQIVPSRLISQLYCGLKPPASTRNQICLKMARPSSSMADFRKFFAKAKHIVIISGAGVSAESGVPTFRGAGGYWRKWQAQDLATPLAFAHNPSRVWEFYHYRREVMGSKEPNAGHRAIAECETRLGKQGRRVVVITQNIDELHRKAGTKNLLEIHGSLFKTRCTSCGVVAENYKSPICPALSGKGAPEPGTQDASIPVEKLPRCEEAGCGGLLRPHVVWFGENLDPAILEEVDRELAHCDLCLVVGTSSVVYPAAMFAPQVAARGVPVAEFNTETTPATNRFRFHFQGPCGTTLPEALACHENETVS
Xi reactivation = reactivates the inactive X chromosome in mouse fibroblasts; 360,000 compounds, 0.055% hits; XiGFP mouse fibroblasts, % GFP-positive cells imaging, 3 d; cells co-treated with 5-aza-dC sensitizer; scaled so ellipticine positive control = 100%; activation, % at 7.58 µM; AID 743238;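 active = mean normalized replicate activation at least 10% and every replicate at or above 10%; inconclusive = only one of the two criteria met; inactive = mean below 10% and not all replicates reach 10%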;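 note: 0% = median of on-plate neutral control wells and 100% = ellipticine 6 µM median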
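System: XiGFP fibroblasts, SV40-immortalized. Medium: DMEM plus 5-aza-dC sensitizer. Doses: single point. Timing: 3 d treatment, 15 min room-temperature fixation. Control set: ellipticine 6 µM.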
DENV2 CPE rescue = inhibitors of DENV2 cytopathic effect | DENV2-infected cells, cytopathic effect rescue, plate reader | CPE inhibition, % at 9.99 µM | 350,000 compounds, 1.7% hits | AID 651640; in the data active = CPE inhibition above about 20%, passing the limit was not always enough; inconclusive = no clear call, values can overlap the other calls; tested in BHK-21 cells;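 note: 0% = median of neutral control wells and 100% = median of positive control wells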
FGF22 binding-1 = binders of recombinant human FGF22 by thermal shift | SYPRO orange fluorescence; percent of sucrose octasulfate shift, DMSO zero | activity (Tm shift, normalised), % at 9.99 µM | 340,000 compounds, 1.5% hits;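 active = mean Tm shift, scaled 0 neutral to 100 positive control, at about 1.3% or above, every replicate too, limit read from the data; inconclusive = no clear call, values can overlap the other calls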
Target sequence (Q9HCT0 whole entry, looked up): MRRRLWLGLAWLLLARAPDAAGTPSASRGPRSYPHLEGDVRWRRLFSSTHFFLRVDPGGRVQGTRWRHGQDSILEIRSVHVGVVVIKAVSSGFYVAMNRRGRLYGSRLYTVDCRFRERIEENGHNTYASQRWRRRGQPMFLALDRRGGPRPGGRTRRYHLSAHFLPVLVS
ARNT TACC3 PPI = disruptors of human ARNT/TACC3 interaction. Q9Y6A5. AID 623870. inhibition, % at 9.99 µM. 390,000 compounds, 0.66% hits. AlphaScreen His-ARNT PAS-B/GST-TACC3 binding, luminescence; TACC3 fragment carries E629A point mutation;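 active = mean inhibition of replicates at least 50% and at least half of replicates each reaching 50%; inconclusive = half or more replicates reach 50% but mean below 50%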;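 note: 0% = complete ARNT plus TACC3 wells and 100% = ARNT alone without TACC3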
FGF22 binding-2 = binders of human FGF22 by thermal shift. shares compounds with FGF22 binding-1. recombinant FGF22 thermal shift, SYPRO orange fluorescence. thermal shift activity, °C (ΔTm) at 38 µM. 1,000 compounds, 2% hits;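 active = fitted rise in melting shift crosses a set limit at or below the top valid dose tested; inconclusive = flat fit at mid-level activity, or a poor quality fit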
TSA no protein = counter-screen for FGF22 binders: compound-only thermal shift, no protein | shares compounds with FGF22 binding-1 | compound-only SYPRO orange thermal shift counter-screen | AC50, µM (titrated, usually from 38 µM) | 1,000 compounds, 2% hits;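 active = rising signal whose fitted curve reaches the 0.54 level within the top valid dose, showing a melting point, actives reach about 13 µM in these data; inactive = the rest, including activity in the opposite direction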; note: value is where the raw curve crosses a fixed level and not half-maximal
Active calls of the source: *; [ ] = another dose, or the depositor's remark.

For O=C(Nc1ccccc1Cl)N1[C@H](CO)[C@H]2c3ccccc3NC[C@H]21 the results were SIRT5 block -1.3, Xi reactivation 0.5, DENV2 CPE rescue -0.9, FGF22 binding-1 -0.1 and ARNT TACC3 PPI 6.0.
Screening COc1ccc2c3c(n(C)c2c1)[C@@H](CO)N(C(=O)c1cccnc1)CC31CCN(S(C)(=O)=O)CC1 returned Xi reactivation 0.3 and DENV2 CPE rescue -9.4.
For O=C(C[C@H]1CC[C@H]2[C@@H](COC[C@@H](O)CN2S(=O)(=O)c2cccc(F)c2)O1)Nc1ccc(-c2ccccc2)cc1 the results were FN deposit inh 0.8, SIRT5 block -4.3, Xi reactivation 0.0, DENV2 CPE rescue inconclusive, FGF22 binding-1 3.3*, ARNT TACC3 PPI -3.2, FGF22 binding-2 0.062 and TSA no protein inactive.
Screening CCC(=O)N(C1=C(NC)C(=O)c2ccccc2C1=O)C(C)C returned FN deposit inh -0.1, SIRT5 block 0.0, Xi reactivation 0.3, DENV2 CPE rescue 15.8, FGF22 binding-1 0.2 and ARNT TACC3 PPI 16.3.
`S=C(NCCN1CCOCC1)Nc1ccc(-c2nc3ccccc3[nH]2)cc1` gave FN deposit inh -2.4, SIRT5 block 2.4, Xi reactivation 0.1, DENV2 CPE rescue -0.2, FGF22 binding-1 2.2*, ARNT TACC3 PPI 5.4, FGF22 binding-2 -0.277 and TSA no protein inactive.
`CCCNC(=O)C[C@H]1CC[C@@H]2[C@@H](COc3ccc(NC(=O)NCC)cc3C(=O)N2C)O1` gave SIRT5 block -3.2, Xi reactivation 0.0, DENV2 CPE rescue 16.8, FGF22 binding-1 -0.2 and ARNT TACC3 PPI -9.0.
Screening CC(=O)Oc1ccc(C(=O)Nc2ccccc2C(=O)N2CCCCC2)cc1 returned FN deposit inh -7.7, SIRT5 block 0.7, Xi reactivation 0.0, DENV2 CPE rescue -2.4, FGF22 binding-1 1.8*, ARNT TACC3 PPI 0.6, FGF22 binding-2 0.15 and TSA no protein inactive.
For O=C(NCC1CC1)[C@H]1[C@H](CO)[C@H]2Cn3c(cccc3=O)[C@@H]1N2CCc1ccccc1 the results were SIRT5 block 2.6, Xi reactivation 0.0, DENV2 CPE rescue 0.9, FGF22 binding-1 0.3 and ARNT TACC3 PPI 3.5.
COc1ccc(-n2c(C)nn(CCOc3ccccc3)c2=O)cc1 was read as SIRT5 block 1.2, Xi reactivation 0.0, DENV2 CPE rescue -4.6, FGF22 binding-1 0.2 and ARNT TACC3 PPI -1.7.
`CO[C@@H](CN(C)S(=O)(=O)c1cccc(Cl)c1)[C@@H](C)CN([C@H](C)CO)S(=O)(=O)c1cccc(Cl)c1` gave FN deposit inh -11.8, SIRT5 block 0.7, Xi reactivation 0.0, DENV2 CPE rescue 1.3, FGF22 binding-1 1.6*, ARNT TACC3 PPI -0.1, FGF22 binding-2 0.25[42 µM] and TSA no protein inactive.
Screening CC(C)(C)[S@@](=O)N1Cc2cc(C(=O)N[C@@H]3CCN(Cc4ccccc4)C3)nc(-c3cccc(-c4cncnc4)c3)c2[C@H]1CCO returned FN deposit inh 7.2 and Xi reactivation -0.1.
For COc1ccc(N(CC(=O)Nc2ccccc2C)S(=O)(=O)c2c(C)[nH]c(=O)[nH]c2=O)cc1 the results were FN deposit inh 6.3, SIRT5 block -2.2, Xi reactivation 1.2, DENV2 CPE rescue -1.3, FGF22 binding-1 0.2 and ARNT TACC3 PPI 2.1.
For C[C@H]1CN([C@@H](C)CO)S(=O)(=O)c2ccc(C#Cc3ccccc3F)cc2O[C@@H]1CN(C)C(=O)Cc1cccnc1 the results were FN deposit inh -5.0, SIRT5 block 1.7, Xi reactivation 0.2, DENV2 CPE rescue 12.6, FGF22 binding-1 8.3*, ARNT TACC3 PPI 0.0, FGF22 binding-2 0.111[42 µM] and TSA no protein inactive.
COc1ccc(C)cc1NC(=O)C(c1ccccc1)N1CCN(CC(=O)N2CCCC2)CC1 (configuration not stated) was read as FN deposit inh 11.7, SIRT5 block 0.0, Xi reactivation 0.1, DENV2 CPE rescue -1.6, FGF22 binding-1 -0.2 and ARNT TACC3 PPI 0.0.
For CCCN1[C@@H]2c3ccc(-c4ccc(OC)cc4)c(=O)n3C[C@@H]2[C@@H](CO)[C@@H]1C(=O)NCC the results were SIRT5 block -11.6, Xi reactivation 0.2, DENV2 CPE rescue -6.4, FGF22 binding-1 -0.2 and ARNT TACC3 PPI -8.6.
`O=C(NNC(=O)c1cccs1)c1cccnc1` gave FN deposit inh -1.4, SIRT5 block 6.5, Xi reactivation 0.3, DENV2 CPE rescue -0.1, FGF22 binding-1 0.0 and ARNT TACC3 PPI 7.2.
Screening CO[C@H](CN(C)S(=O)(=O)c1cccc(Cl)c1)[C@H](C)CN([C@@H](C)CO)S(=O)(=O)c1cccc(Cl)c1 returned FN deposit inh 4.0, SIRT5 block 0.0, Xi reactivation 0.0, DENV2 CPE rescue -1.8, FGF22 binding-1 1.8*, ARNT TACC3 PPI 1.5, FGF22 binding-2 0.12[42 µM] and TSA no protein inactive.
COc1cccc(NC(=O)N(C)C[C@H]2Oc3cc(-c4ccccc4F)ccc3S(=O)(=O)N([C@@H](C)CO)C[C@H]2C)c1 was read as FN deposit inh 5.4, SIRT5 block 19.3*, Xi reactivation 0.0, DENV2 CPE rescue -6.0, FGF22 binding-1 2.8*, ARNT TACC3 PPI 2.1, FGF22 binding-2 0.202[42 µM] and TSA no protein inactive.
`C[C@@H]1CCCCO[C@@H](CN(C)C(=O)c2ccccc2)[C@H](C)CN([C@H](C)CO)C(=O)c2cc(NS(=O)(=O)c3ccc(Cl)cc3)ccc2O1` gave FN deposit inh 5.3, SIRT5 block -3.1, Xi reactivation 0.0, DENV2 CPE rescue -6.8, FGF22 binding-1 0.2 and ARNT TACC3 PPI 2.3.
For O=C(O)c1ccccc1-c1ccccc1C(=O)Nc1ccc2c(c1)CCC2 the results were FN deposit inh 3.6, SIRT5 block 1.6, Xi reactivation 0.2, DENV2 CPE rescue -1.4, FGF22 binding-1 0.0 and ARNT TACC3 PPI -6.2.
`COc1ccc(CN(C)C[C@@H]2Oc3c(NS(=O)(=O)c4ccccc4)cccc3C(=O)N([C@@H](C)CO)C[C@@H]2C)cc1` gave SIRT5 block -2.5, Xi reactivation -0.5, DENV2 CPE rescue 19.4, FGF22 binding-1 -0.1 and ARNT TACC3 PPI -8.4.
COC(=O)c1cn(NC(=O)Cc2ccccc2OC)c(=O)c2ccccc12 was read as FN deposit inh -3.9, SIRT5 block 0.4, Xi reactivation -0.1, DENV2 CPE rescue -2.2, FGF22 binding-1 2.1*, ARNT TACC3 PPI -9.4, FGF22 binding-2 0.046 and TSA no protein inactive.
